Legend:
[1] = test system: human; experiment: amount in urine after dosing (umol); conditions: dosed: tert-amyl methyl ether, 38.4 ppm, inhalation, duration: 4 hr
How it was run: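 Points were largely digitised from plot screenshots with WebPlotDigitizer or otherwise copied from tables, and they remain in the units each source reported. They come from published in vivo toxicokinetic studies and two structured collections. Sampling and analytical methods follow each source and were often not reported.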

[2] = test system: rat; experiment: amount in urine after dosing (umol); conditions: dosed: tert-amyl methyl ether, 38.4 ppm, inhalation, duration: 4 hr, F344 (Harlan Winkelmann)
[3] = test system: rat; conditions: dosed: benzo[a]pyrene, 20 umol/kg, dermal, duration: continuous, male, Wistar
[4] = test system: rat; conditions: dosed: benzo[a]pyrene, 50 umol/kg, dermal, duration: continuous, male, Wistar
[5] = test system: rat; conditions: dosed: benzo[a]pyrene, 50 umol/kg, oral, male, Wistar
[6] = test system: rat; conditions: dosed: benzo[a]pyrene, 20 umol/kg, oral, male, Wistar
[7] = test system: rat; conditions: dosed: benzo[a]pyrene, 10 umol/kg, dermal, duration: continuous, male, Wistar
[8] = test system: rat; conditions: dosed: benzo[a]pyrene, 10 umol/kg, oral, male, Wistar
[9] = test system: rat; conditions: dosed: benzo[a]pyrene, 1 mg/kg, iv, male, Sprague Dawley
[10] = test system: rat; experiment: concentration in serum after dosing; conditions: dosed: benzo[a]pyrene, 20 mg/kg, oral, male, Wistar
[11] = test system: rat; conditions: dosed: benzo[a]pyrene, 1 mg/kg, iv, male, Sprague Dawley; remark: listed apart in the source
[12] = test system: rat; experiment: concentration in blood after dosing; conditions: male
[13] = test system: rat; experiment: concentration in kidney after dosing; conditions: male, Sprague Dawley
[14] = test system: rat; experiment: concentration in urine after dosing; conditions: male, Sprague Dawley
[15] = test system: rat; experiment: concentration in liver after dosing; conditions: male, Sprague Dawley
[16] = test system: rat; experiment: concentration in heart/thymus after dosing; conditions: dosed: [3H]benzo(a)pyrene, 1 ug/kg, inhalation, male, Sprague Dawley, radiolabel
[17] = test system: rat; experiment: concentration in stomach after dosing; conditions: dosed: [3H]benzo(a)pyrene, 1 ug/kg, inhalation, male, Sprague Dawley, radiolabel
[18] = test system: rat; experiment: concentration in testes after dosing; conditions: dosed: [3H]benzo(a)pyrene, 1 ug/kg, inhalation, male, Sprague Dawley, radiolabel
[19] = test system: rat; experiment: concentration in lung after dosing; conditions: male, Sprague Dawley
[20] = test system: rat; experiment: concentration in spleen after dosing; conditions: dosed: [3H]benzo(a)pyrene, 1 ug/kg, inhalation, male, Sprague Dawley, radiolabel
[21] = test system: rat; experiment: concentration in body after dosing; conditions: dosed: [3H]benzo(a)pyrene, 1 ug/kg, inhalation, male, Sprague Dawley, radiolabel
[22] = test system: rat; experiment: concentration in feces after dosing; conditions: male, Sprague Dawley
[23] = test system: rat; experiment: concentration in intestines after dosing; conditions: dosed: [3H]benzo(a)pyrene, 1 ug/kg, inhalation, male, Sprague Dawley, radiolabel
[24] = test system: rat; experiment: concentration in blood after dosing; conditions: dosed: perchloroethylene, 12500 ppm, dermal, duration: 4 hr, male, F344
[25] = test system: rat; experiment: concentration in blood after dosing; conditions: dosed: perchloroethylene, 12500 ppm, dermal, duration: 4 hr, male, F344; remark: listed apart in the source
[26] = test system: rat; experiment: concentration in blood after dosing; conditions: dosed: perchloroethylene, 12500 ppm, dermal, duration: 4 hr, male, F344; remark: listed apart in the source
[27] = test system: rat; experiment: concentration in skin after dosing; conditions: dosed: benzo(a)pyrene, 40 umol/kg, iv, male, Sprague Dawley
[28] = test system: rat; experiment: concentration in adipose after dosing; conditions: dosed: benzo(a)pyrene, 40 umol/kg, iv, male, Sprague Dawley

CCC(C)(O)C(=O)O (configuration not stated) [2-hydroxy-2-methyl butyrate]
Conditions	amount in urine
[1], 0.1093 h	54.7
[1], 6.284 h	93.4
[1], 12.15 h	100
[1], 18.2 h	59.9
[1], 24.12 h	39.1
[1], 30.12 h	33.6
[1], 36.29 h	57.8
[1], 42.13 h	29.8
[1], 48.22 h	51.6
[2], 5.978 h	0.204
[2], 12 h	0.29
[2], 18.07 h	0.213
[2], 24.08 h	0.0776
[2], 29.94 h	0.0345
[2], 36.02 h	0.092
[2], 42.04 h	0.103
[2], 48.11 h	0.0517

Oc1ccc2ccc3c4ccccc4cc4ccc1c2c43 [3-OH-benzo[a]pyrene]
Conditions	amount in urine after dosing [µg]
[3], 23.4 h	0.591
[3], 48.57 h	2.38
[3], 72.51 h	6.61
[3], 96.49 h	9.6
[3], 120.43 h	10.6
[3], 145.24 h	11
[4], 23.15 h	4.97
[4], 47.4 h	8.97
[4], 71.67 h	13.3
[4], 95.8 h	17.3
[4], 120.35 h	20
[4], 144.4 h	20.8
[5], 23.43 h	7.37
[5], 47.73 h	18.4
[5], 71.9 h	31.3
[5], 95.37 h	33.1
[5], 120.29 h	33.4
[5], 144.04 h	33.6
[6], 24.03 h	3.66
[6], 47.78 h	5.43
[6], 72.42 h	7.03
[6], 96.58 h	7.51
[6], 121.02 h	8.21
[6], 144.77 h	8.23
[7], 23.76 h	0.169
[7], 48.25 h	1.6
[7], 72.44 h	5.62
[7], 96.26 h	8.27
[7], 120.41 h	10.3
[7], 145.21 h	10.7
[8], 23.94 h	0.884
[8], 48.41 h	1.94
[8], 72.16 h	3.75
[8], 96.63 h	4.84
[8], 120.41 h	5.22
[8], 144.81 h	5.41

Oc1ccc2ccc3c4ccccc4cc4ccc1c2c43 [3-hydroxybenzo[a]pyrene]
Conditions	amount in feces after dosing [ng]	amount in urine after dosing [ng]	concentration in serum [ng/mL]
[9], 10.02 h	–	46.8	–
[9], 23.97 h	–	166	–
[9], 47.95 h	–	220	–
[9], 71.92 h	–	269	–
[9], 95.9 h	–	310	–
[9], 119.75 h	–	346	–
[10], 1.009 h	–	–	1.32
[10], 2.018 h	–	–	1.26
[10], 3.995 h	–	–	5.22
[10], 6.005 h	–	–	4.15
[10], 7.982 h	–	–	2.24
[10], 9.992 h	–	–	1.6
[11], 10.07 h	4790	–	–
[11], 24.05 h	16900	–	–
[11], 48.1 h	22700	–	–
[11], 72.03 h	23700	–	–
[11], 96.08 h	24500	–	–
[11], 120 h	24900	–	–

[3H][3H] [[3H] radioactivity]
[12], dosed: [3H]benzo(a)pyrene, 1 ug/kg, inhalation, Sprague Dawley, radiolabel
Conditions	concentration in blood [µg/kg]
0.25 h	0.038
0.5 h	0.016
1 h	0.016
1.5 h	0.021
2 h	0.019
3 h	0.011
4 h	0.008
5 min	0.039
6 h	0.017
10 min	0.03

dosed: [3H]benzo(a)pyrene, 1 ug/kg, inhalation, radiolabel
Conditions	concentration in feces, [22] [µg/kg]	concentration in kidney, [13] [µg/kg]	concentration in liver, [15] [µg/kg]	concentration in lung, [19] [µg/kg]	concentration in urine, [14] [µg/kg]
0.25 h	0.029	0.019	0.196	0.322	0.002
0.5 h	0.033	0.014	0.186	0.204	0.001
1 h	0.143	0.022	0.158	0.154	0.003
1.5 h	0.171	0.024	0.171	0.113	0.008
2 h	0.168	0.02	0.132	0.11	0.011
3 h	0.256	0.018	0.083	0.068	0.012
4 h	0.301	0.017	0.067	0.035	0.016
5 min	0.005	0.011	0.125	0.595	–
6 h	0.447	0.02	0.046	0.052	0.022
10 min	0.008	0.019	0.208	0.419	0.0001

Conditions	concentration in body, [21] [µg/kg]	concentration in heart/thymus, [16] [µg/kg]	concentration in intestines, [23] [µg/kg]	concentration in spleen, [20] [µg/kg]	concentration in stomach, [17] [µg/kg]	concentration in testes, [18] [µg/kg]
0.25 h	0.23	0.008	0.049	0.004	0.007	0.007
0.5 h	0.263	0.005	0.052	0.002	0.012	0.006
1 h	0.271	0.005	0.099	0.003	0.046	0.011
1.5 h	0.25	0.005	0.126	0.002	0.037	0.013
2 h	0.223	0.006	0.11	0.002	0.069	0.011
3 h	0.214	0.005	0.123	0.002	0.05	0.008
4 h	0.21	0.004	0.133	0.001	0.04	0.009
5 min	0.144	0.009	0.019	0.005	0.003	0.004
6 h	0.215	0.004	0.149	0.002	0.058	0.008
10 min	0.264	0.016	0.033	0.003	0.007	0.005

ClC(Cl)=C(Cl)Cl [perchloroethylene]
[12], dosed: perchloroethylene, 12500 ppm, dermal, duration: 4 hr, F344
Conditions	concentration in blood [ng/mL]
0.5 h	20600
1 h	21100
2 h	21500
3 h	25200
4 h	29200

concentration in blood [ng/mL]
Conditions	0.5 h	1 h	2 h	3 h	4 h
[24]	6940	32300	29900	17500	32300
[25]	3610	15200	19600	13900	29200
[26]	17000	45000	39600	31600	42600

Oc1ccc2ccc3c4ccccc4cc4ccc1c2c43 [3-hydroxybenzo(a)pyrene]
[12], dosed: benzo(a)pyrene, 40 umol/kg, iv, Sprague Dawley
Conditions	concentration in blood [µmol/kg]
2 h	0.105
4 h	0.0863
8 h	0.0912
16 h	0.0388
24 h	0.0235
33 h	0.0142
48 h	0.0084
72 h	0.0047

dosed: benzo(a)pyrene, iv
Conditions	concentration in feces, [22] [µmol/kg]	concentration in kidney, [13] [µmol/kg]	concentration in liver, [15] [µmol/kg]	concentration in lung, [19] [µmol/kg]	concentration in urine, [14]
2 h, 40 umol/kg	0.0001	0.195	0.49	0.023	0.0001 µmol/kg
4 h, 40 umol/kg	0.0004	0.429	0.588	0.0236	0.0022 µmol/kg
4.5 h, 0.01 mg/kg	–	–	–	–	0.494 µg/kg
4.5 h, 0.05 mg/kg	–	–	–	–	1.59 µg/kg
8 h, 40 umol/kg	0.0035	0.65	0.141	0.0176	0.0119 µmol/kg
16 h, 40 umol/kg	0.471	0.583	0.0819	0.0153	0.0604 µmol/kg
24 h, 0.01 mg/kg	–	–	–	–	0.582 µg/kg
24 h, 0.05 mg/kg	–	–	–	–	2.5 µg/kg
24 h, 40 umol/kg	4.71	0.347	0.0528	0.0102	0.068 µmol/kg
33 h, 40 umol/kg	7.72	0.293	0.0505	0.0085	0.19 µmol/kg
48 h, 0.01 mg/kg	–	–	–	–	0.068 µg/kg
48 h, 0.05 mg/kg	–	–	–	–	0.305 µg/kg
48 h, 40 umol/kg	8.75	0.0936	0.0149	0.0047	0.149 µmol/kg
72 h, 0.01 mg/kg	–	–	–	–	0.023 µg/kg
72 h, 0.05 mg/kg	–	–	–	–	0.115 µg/kg
72 h, 40 umol/kg	12.9	0.0512	0.0096	0.0045	0.209 µmol/kg

Conditions	concentration in adipose, [28] [µmol/kg]	concentration in skin, [27] [µmol/kg]
2 h	0.0241	0.385
4 h	0.0381	0.232
8 h	0.0582	0.135
16 h	0.0348	0.103
24 h	0.033	0.041
33 h	0.0322	0.0215
48 h	0.0192	0.0148
72 h	0.0114	0.0073

Reference: EPA's CvTdb concentration-time database
